Measurements taken from ChEMBL document CHEMBL4007489, “First Bispecific Inhibitors of the Epidermal Growth Factor Receptor Kinase and the NF-κB Activity As Novel Anticancer Agents” (J Med Chem, 2017).
Values belong to the compound of their own block, whether it stands above or below them. Active and inactive are the calls of the source. The rule behind the calls is not given here.

How the values were obtained:
[1] = target: Transcription factor p65 (Homo sapiens) (UniProt Q04206); test: Inhibition of IL-1beta-stimulated nuclear translocation of GFP-tagged NF-kappaB-p65 (unknown origin) expressed in CHO cells at 15 uM preincubated with IL-1beta for 30 mins followed by compound addition by fluorescence assay; type: cell-based
[2] = target: Transcription factor p65 (Homo sapiens) (UniProt Q04206); test: Inhibition of NF-kappaB-p65 binding to NF-kappaB response element oligonucleotide in nuclear extracts of 12 hrs compound pre-treated human MDA-MB-231 cells at 2.5 to 15 uM by ELISA
In short: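 MDA-MB-231 cells treated with compound or DMSO for 12 h; in some runs TNFα (20 ng/mL final) added for a further 20 min at 37 °C. Nuclear extracts prepared on ice and protein measured by Bradford. 5 μg of extract incubated on plate-immobilized NF-κB response element oligonucleotide. Bound complexes detected with anti-p65 primary and HRP secondary antibody, read at 450 nm. Specificity checked by competition with free oligonucleotide; triplicates.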

[3] = test system: MDA-MB-231; test: Antitumor activity against human MDA-MB-231 cells xenografted in NMRI nu/nu mouse at 25 mg/kg, sc administered 5 days post tumor cell inoculation treated for 14 days followed by treatment pause for 6 days followed by treatment continuation on every second day until day 28 measured on day 7, 14 and day 28; type: functional, organism-based
In short: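 MDA-MB-231 cells, 2 × 10^6 per site in Matrigel, injected into both flanks of female NMRI nu/nu mice about 8 weeks old; 6 mice per group. From day 5 after inoculation (day 1), sc dosing in PBS/propylene glycol 80:20. Dosing every weekday for 14 days, then a 6-day pause, then every second day from day 21 to sacrifice on day 28. Tumor diameters measured weekly by calipers; unpaired two-tailed t test against vehicle.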

[4] = target: Transcription factor p65 (Homo sapiens) (UniProt Q04206); test: Inhibition of IL-1beta-stimulated nuclear translocation of GFP-tagged NF-kappaB-p65 (unknown origin) expressed in CHO cells at 15 uM preincubated with IL-1beta for 30 mins followed by compound addition in presence of Pluronic F127 by fluorescence assay; type: cell-based
[5] = Solubility in water; type: physicochemical; conditions: buffer
[6] = target: Receptor tyrosine-protein kinase erbB-4 (Homo sapiens) (UniProt Q15303); conditions: 0.5 uM
[7] = target: Transcription factor p65 (Homo sapiens) (UniProt Q04206); test: Inhibition of IL-1beta-stimulated nuclear translocation of GFP-tagged NF-kappaB-p65 (unknown origin) expressed in CHO cells preincubated with IL-1beta for 30 mins followed by compound addition by fluorescence assay; type: cell-based
In short: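 A GFP-NF-κB-p65 fusion was used; cells were stimulated for 30 min with 25 ng/mL IL-1β. Translocation of the fusion protein from cytoplasm to nucleus was imaged, and the system automatically quantified the ratio of cytoplasmic to nuclear fluorescence per well.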

[8] = target: T1, Proteasome Macropain subunit MB1 (Homo sapiens) (UniProt P28074); test: Inhibition of chymotrypsin like activity of 26S proteasome derived from human MDA-MB-231 cells at 1 uM
T1 sequence (whole entry): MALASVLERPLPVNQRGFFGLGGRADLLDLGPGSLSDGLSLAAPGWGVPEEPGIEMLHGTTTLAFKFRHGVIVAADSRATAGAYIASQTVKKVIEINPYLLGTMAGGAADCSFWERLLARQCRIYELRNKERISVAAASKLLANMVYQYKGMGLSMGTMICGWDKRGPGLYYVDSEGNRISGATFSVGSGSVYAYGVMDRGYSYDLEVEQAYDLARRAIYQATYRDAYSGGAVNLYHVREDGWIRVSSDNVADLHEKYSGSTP
In short: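 Total protein extract from MDA-MB-231 cells served as the source of 26S proteasome. Trypsin-like, chymotrypsin-like and caspase-like activities were each measured with a specific fluorigenic peptide substrate.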

[9] = target: T2, Proteasome component C5 (Homo sapiens) (UniProt P20618); conditions: 1 uM
T2 sequence (whole entry): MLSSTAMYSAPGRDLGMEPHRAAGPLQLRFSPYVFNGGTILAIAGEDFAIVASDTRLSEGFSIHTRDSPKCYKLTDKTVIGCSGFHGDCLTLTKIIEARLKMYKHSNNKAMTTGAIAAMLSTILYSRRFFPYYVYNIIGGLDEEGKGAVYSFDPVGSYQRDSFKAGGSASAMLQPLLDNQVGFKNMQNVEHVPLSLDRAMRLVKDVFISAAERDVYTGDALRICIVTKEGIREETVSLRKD

[10] = target: Proteasome Macropain subunit (Homo sapiens) (UniProt P49721); conditions: 1 uM
[11] = target: Protein kinase C iota type (Homo sapiens) (UniProt P41743); test: Inhibition of TNFalpha-stimulated PKCI in human U937 cells assessed as residual activity at 10 uM in presence of ATP relative to control; type: cell-based
[12] = target: T3, Epidermal growth factor receptor (Homo sapiens, UniProt P00533); test: biochemical; type: cell-based
[13] = cells; type: cell-based; conditions: Homo sapiens, U-937
[14] = target: Inhibitor of nuclear factor kappa-B kinase subunit alpha (Homo sapiens) (UniProt O15111); test: Inhibition of TNFalpha-stimulated IKKalpha in human U937 cells assessed as residual activity at 10 uM in presence of ATP relative to control; type: cell-based
[15] = target: Inhibitor of nuclear factor kappa-B kinase subunit beta (Homo sapiens) (UniProt O14920); test: Inhibition of TNFalpha-stimulated IKKbeta in human U937 cells assessed as residual activity at 10 uM in presence of ATP relative to control; type: cell-based
[16] = target: Protein kinase C zeta type (Homo sapiens) (UniProt Q05513); test: Inhibition of TNFalpha-stimulated PKCzeta in human U937 cells assessed as residual activity at 10 uM in presence of ATP relative to control; type: cell-based
[17] = target: T4, Receptor-interacting serine/threonine-protein kinase 2 (Homo sapiens, UniProt O43353); test: Inhibition of TNFalpha-stimulated RIPK2 in human U937 cells assessed as residual activity at 10 uM in presence of ATP relative to control; type: cell-based
[18] = target: Mitogen-activated protein kinase 14 (Homo sapiens) (UniProt Q16539); test: Inhibition of TNFalpha-stimulated SAPK2a in human U937 cells assessed as residual activity at 10 uM in presence of ATP relative to control; type: cell-based
[19] = target: Mitogen-activated protein kinase kinase kinase 7 (Homo sapiens) (UniProt O43318); test: Inhibition of TNFalpha-stimulated TAK1 in human U937 cells assessed as residual activity at 10 uM in presence of ATP relative to control; type: cell-based
[20] = target: Serine/threonine-protein kinase TBK1 (Homo sapiens) (UniProt Q9UHD2); test: Inhibition of TNFalpha-stimulated TBK1 in human U937 cells assessed as residual activity at 10 uM in presence of ATP relative to control; type: cell-based
[21] = target: T4, Receptor-interacting serine/threonine-protein kinase 2; test: Inhibition of TNFalpha-stimulated RIPK2 in human U937 cells in presence of 5 uM ATP; type: cell-based
[22] = test system: MDA-MB-231; test: cells; type: functional; conditions: Homo sapiens, MDA-MB-231, 48 h
[23] = species: Homo sapiens; conditions: at 10 µM;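 also: luciferase reporter readout of NF-kappaB activity in human U937 cells, compound added 3 h before TNFalpha stimulation, signal read 2.5 h after stimulation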
[24] = target: T3, Epidermal growth factor receptor; conditions: at 150 nM
[25] = species: Homo sapiens; test: Inhibition of TNFalpha-stimulated NF-kappaB (unknown origin) expressed in human U937 cells at 5 uM incubated for 3 hrs followed by TNFalpha stimulation measured after 2.5 hrs by luciferase reporter gene assay; type: cell-based
[26] = test system: MDA-MB-231; test: Growth inhibition of human MDA-MB-231 cells at 20 uM after 48 hrs by MTT assay; type: functional, cell-based
In short: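 MDA-MB-231 cells seeded at 45000 per well and left to adhere overnight; compounds added after 24 h. Incubated a further 48 h at 37 °C. MTT added for 1 h, then cells lysed with 10% SDS in 0.01 N HCl for at least 2 h at 37 °C. Absorbance read at 570 nm.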

Sequence of Transcription factor p65 (Homo sapiens) (Q04206 whole entry, the tested form may be a part): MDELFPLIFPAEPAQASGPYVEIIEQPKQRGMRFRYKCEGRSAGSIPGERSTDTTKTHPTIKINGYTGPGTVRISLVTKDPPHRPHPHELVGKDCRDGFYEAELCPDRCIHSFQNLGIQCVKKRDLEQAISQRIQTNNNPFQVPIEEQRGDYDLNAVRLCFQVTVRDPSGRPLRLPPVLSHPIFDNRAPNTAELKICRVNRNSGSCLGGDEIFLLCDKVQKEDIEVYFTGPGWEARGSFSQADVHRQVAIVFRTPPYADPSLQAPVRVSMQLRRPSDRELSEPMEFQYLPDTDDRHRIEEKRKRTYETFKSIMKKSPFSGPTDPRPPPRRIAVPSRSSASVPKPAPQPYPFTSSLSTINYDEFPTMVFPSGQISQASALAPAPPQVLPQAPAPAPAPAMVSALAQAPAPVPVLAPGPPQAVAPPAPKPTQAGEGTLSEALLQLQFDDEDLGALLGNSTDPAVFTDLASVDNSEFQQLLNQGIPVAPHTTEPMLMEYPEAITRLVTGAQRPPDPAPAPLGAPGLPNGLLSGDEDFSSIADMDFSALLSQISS
T3 sequence (P00533 whole entry): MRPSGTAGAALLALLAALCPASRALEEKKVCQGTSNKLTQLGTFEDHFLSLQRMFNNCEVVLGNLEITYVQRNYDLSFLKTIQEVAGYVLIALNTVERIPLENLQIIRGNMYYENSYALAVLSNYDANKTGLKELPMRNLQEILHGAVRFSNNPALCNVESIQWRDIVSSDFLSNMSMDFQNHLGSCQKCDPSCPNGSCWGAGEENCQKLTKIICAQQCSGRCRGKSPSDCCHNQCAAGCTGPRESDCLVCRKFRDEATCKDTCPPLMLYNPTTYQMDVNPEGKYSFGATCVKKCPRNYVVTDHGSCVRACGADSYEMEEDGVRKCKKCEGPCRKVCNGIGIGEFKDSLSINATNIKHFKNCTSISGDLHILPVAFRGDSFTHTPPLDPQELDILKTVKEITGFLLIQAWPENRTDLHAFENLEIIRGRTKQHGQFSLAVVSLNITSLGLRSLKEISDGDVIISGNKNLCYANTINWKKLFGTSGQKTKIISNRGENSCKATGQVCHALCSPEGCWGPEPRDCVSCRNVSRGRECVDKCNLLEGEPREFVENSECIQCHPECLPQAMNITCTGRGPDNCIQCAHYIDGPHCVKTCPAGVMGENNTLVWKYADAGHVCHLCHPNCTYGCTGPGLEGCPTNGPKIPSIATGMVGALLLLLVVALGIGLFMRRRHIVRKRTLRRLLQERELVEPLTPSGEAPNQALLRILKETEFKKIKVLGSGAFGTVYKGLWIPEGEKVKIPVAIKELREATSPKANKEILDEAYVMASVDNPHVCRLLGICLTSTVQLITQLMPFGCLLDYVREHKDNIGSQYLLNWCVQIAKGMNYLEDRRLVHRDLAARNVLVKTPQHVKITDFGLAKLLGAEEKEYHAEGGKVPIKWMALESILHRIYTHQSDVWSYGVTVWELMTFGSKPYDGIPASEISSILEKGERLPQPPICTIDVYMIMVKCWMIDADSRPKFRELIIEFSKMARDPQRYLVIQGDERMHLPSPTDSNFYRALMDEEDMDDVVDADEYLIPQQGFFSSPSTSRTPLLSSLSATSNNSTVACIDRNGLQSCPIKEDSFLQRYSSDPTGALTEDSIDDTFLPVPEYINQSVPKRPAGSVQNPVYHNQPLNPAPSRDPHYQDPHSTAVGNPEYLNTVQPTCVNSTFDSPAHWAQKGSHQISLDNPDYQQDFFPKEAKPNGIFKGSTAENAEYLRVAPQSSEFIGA
T4 sequence (O43353 whole entry): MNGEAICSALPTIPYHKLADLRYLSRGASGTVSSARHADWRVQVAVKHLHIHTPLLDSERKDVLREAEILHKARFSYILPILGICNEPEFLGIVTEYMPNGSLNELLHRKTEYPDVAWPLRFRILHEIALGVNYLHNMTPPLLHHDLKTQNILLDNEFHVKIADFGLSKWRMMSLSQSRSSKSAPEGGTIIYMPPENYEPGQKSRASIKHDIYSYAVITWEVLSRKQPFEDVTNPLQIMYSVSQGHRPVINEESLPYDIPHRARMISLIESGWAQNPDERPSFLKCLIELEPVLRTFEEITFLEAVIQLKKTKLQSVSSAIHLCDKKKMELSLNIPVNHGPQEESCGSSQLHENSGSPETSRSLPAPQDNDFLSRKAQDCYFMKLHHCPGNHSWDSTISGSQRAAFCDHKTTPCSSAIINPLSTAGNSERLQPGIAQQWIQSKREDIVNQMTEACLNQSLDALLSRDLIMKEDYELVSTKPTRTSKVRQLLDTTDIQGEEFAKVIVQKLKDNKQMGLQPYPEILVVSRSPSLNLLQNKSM
Sequence of Receptor tyrosine-protein kinase erbB-4 (Homo sapiens) (Q15303 whole entry): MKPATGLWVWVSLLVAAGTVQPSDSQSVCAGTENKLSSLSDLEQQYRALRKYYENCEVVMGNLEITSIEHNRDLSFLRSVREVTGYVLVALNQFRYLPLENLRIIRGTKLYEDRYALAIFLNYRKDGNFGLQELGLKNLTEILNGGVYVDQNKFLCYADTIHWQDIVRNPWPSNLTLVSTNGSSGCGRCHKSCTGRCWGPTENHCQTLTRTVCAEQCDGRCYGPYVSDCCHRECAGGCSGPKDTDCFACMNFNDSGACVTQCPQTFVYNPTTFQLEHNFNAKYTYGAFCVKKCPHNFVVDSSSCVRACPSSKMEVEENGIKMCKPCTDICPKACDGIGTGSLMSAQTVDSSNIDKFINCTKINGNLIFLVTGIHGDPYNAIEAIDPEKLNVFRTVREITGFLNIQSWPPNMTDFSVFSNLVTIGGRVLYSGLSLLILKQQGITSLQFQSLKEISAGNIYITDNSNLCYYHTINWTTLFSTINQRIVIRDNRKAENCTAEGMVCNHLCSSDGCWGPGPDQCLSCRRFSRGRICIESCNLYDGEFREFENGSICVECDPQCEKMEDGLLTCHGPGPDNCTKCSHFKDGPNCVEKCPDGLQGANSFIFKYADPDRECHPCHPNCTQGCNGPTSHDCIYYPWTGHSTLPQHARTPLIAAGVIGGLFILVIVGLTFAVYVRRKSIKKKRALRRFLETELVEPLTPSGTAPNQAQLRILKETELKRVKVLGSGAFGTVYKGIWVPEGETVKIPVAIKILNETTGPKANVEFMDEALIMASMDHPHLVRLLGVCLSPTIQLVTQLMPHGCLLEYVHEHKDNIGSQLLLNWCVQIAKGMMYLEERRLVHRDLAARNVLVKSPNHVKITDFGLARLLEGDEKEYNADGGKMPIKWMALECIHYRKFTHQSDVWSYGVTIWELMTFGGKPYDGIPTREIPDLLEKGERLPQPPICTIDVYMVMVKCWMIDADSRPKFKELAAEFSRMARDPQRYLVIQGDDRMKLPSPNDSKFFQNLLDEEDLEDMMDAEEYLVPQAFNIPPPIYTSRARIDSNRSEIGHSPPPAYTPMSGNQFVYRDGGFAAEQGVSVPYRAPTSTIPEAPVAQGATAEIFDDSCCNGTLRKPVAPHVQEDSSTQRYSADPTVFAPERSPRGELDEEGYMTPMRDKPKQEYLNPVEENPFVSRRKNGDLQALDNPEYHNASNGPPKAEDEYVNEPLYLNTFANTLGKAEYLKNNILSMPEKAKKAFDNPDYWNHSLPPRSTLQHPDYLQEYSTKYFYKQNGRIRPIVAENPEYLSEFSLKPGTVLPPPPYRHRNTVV
Sequence of Inhibitor of nuclear factor kappa-B kinase subunit beta (Homo sapiens) (O14920 whole entry): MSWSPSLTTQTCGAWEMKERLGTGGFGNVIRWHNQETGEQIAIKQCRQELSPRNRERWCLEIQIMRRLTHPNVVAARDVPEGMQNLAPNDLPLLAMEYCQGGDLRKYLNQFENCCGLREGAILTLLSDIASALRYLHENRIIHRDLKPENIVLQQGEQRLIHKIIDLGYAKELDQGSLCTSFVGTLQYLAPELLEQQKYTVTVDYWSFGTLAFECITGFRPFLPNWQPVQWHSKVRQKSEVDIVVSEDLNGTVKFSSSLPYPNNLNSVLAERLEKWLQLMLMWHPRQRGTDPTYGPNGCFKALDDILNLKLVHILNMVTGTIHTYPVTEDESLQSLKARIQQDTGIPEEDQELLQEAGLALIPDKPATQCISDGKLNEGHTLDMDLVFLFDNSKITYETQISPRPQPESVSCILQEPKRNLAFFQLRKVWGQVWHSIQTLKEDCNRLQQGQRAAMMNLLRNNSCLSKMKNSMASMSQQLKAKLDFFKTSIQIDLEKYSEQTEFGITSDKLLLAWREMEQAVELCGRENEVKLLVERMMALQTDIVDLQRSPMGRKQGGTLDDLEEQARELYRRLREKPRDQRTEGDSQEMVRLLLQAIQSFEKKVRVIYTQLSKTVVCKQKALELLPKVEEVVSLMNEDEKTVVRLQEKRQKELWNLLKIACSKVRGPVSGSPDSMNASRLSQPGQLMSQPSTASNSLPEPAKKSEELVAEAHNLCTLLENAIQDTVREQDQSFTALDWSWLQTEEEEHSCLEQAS
Sequence of Mitogen-activated protein kinase 14 (Homo sapiens) (Q16539 whole entry): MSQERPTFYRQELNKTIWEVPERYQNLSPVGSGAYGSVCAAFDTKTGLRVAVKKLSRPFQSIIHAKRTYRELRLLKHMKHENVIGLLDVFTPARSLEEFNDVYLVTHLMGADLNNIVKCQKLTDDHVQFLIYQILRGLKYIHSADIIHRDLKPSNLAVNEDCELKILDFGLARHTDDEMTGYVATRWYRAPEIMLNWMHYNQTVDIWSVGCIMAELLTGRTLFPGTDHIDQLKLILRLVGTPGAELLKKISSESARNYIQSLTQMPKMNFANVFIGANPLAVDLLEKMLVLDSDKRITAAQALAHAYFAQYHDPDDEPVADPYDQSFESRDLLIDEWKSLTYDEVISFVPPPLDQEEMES
Sequence of Proteasome Macropain subunit (Homo sapiens) (P49721 whole entry): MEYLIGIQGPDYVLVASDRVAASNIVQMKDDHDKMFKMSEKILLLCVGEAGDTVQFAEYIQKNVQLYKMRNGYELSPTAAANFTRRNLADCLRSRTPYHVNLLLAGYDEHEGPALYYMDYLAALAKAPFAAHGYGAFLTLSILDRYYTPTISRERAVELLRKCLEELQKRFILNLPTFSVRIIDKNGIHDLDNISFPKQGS

inhibition [1]: inactive
inhibition [2]: inactive
inhibition [4]: inactive
solubility [5]: Soluble
inhibition [6]: 46 to 76%
Structure (SMILES): COc1cc2ncnc(Nc3ccc(F)c(Cl)c3)c2cc1OCCCN1CCOCC1 [GEFITINIB]
TGI [3]: Active

inhibition [7]: Dose-dependent effect
inhibition [8]: Active
inhibition [9]: Active
inhibition [10]: Active
Structure (SMILES): CC(C)C[C@H](NC(=O)[C@H](Cc1ccccc1)NC(=O)c1cnccn1)B(O)O

Activity [11]: 106%
IC50 [12]: 17.2 nM
IC50 [13]: 4100 nM
Activity [14]: 117%
Activity [15]: 100%
Activity [16]: 92%
Activity [17]: 54%
Activity [18]: 78%
Activity [19]: 106%
Activity [20]: 92%
IC50 [21]: > 10000 nM
GI50 [22]: 9500 nM
inhibition [24]: 86.1%
Structure (SMILES): S=C(NCc1ccccc1)Nc1ccc2ncnc(Nc3cccc(Br)c3)c2c1
inhibition [23]: 97%

IC50 [12]: 120 nM
IC50 [13]: 700 nM
inhibition [24]: 60%
Structure (SMILES): S=C(Nc1ccc2ncnc(Nc3cccc(Cl)c3)c2c1)Nc1ncc(Cl)s1
inhibition [25]: 88.2%
growth inhibition (GI) [26]: inactive
